Test results as given in publication PMC9660540 (Clinical Cancer Research, 2022).

Assays:
NSCLC (post-IO) = assay: Tumor response; type: in vivo, human
[1] = healthy volunteers; ref [32]; cited from earlier work
[2] = Causally related adverse events, phase Ia/Ib study in patients with solid tumors; type: in vivo, human
Outline: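 Expansion cohorts received nanosuspension at 100 mg once daily. The safety set was all patients given ≥1 dose, classified by the treatment actually received. Treatment was delayed or reduced for grade ≥3 or clinically significant nonhematologic toxicity.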

Cc1cc(-c2nnc(N)nc2-c2ccc(F)cc2)cc(Cl)n1 [AZD4635]
approximately 27%: Cmax of capsule formulation compared with nanosuspension, higher by [1]
5 (33.3%) n (%): Best response of SD (NSCLC (post-IO); NSCLC)
~10%: AUC of capsule formulation compared with nanosuspension, higher by [1]
3 (12.0) n (%): ≥Grade 3 causally related AE ([2]; CRC IO-naïve)
1 (6.7%) n (%): Disease control at 22 Weeks, Yes (NSCLC (post-IO); NSCLC Post-IO)
1 (4.0) n (%): Causally related AE grade ≥3: Fatigue ([2]; CRC IO-naïve) | Causally related AE grade ≥3: Sudden death ([2]; CRC IO-naïve) | Causally related AE grade ≥3: Vomiting ([2]; CRC IO-naïve)
1 (5.9) n (%): Causally related AE grade ≥3: Fatigue ([2]; NSCLC Post-IO) | ≥Grade 3 causally related AE ([2]; NSCLC Post-IO)
1 (5.3) n (%): Causally related AE grade ≥3: Abdominal pain ([2]; Other IO-naïve) | Causally related AE grade ≥3: Diarrhea ([2]; Other IO-naïve)
2 (10.5) n (%): Causally related AE grade ≥3: Fatigue ([2]; Other IO-naïve) | Causally related AE grade ≥3: Hypertension ([2]; Other IO-naïve)
0 n (%): Causally related AE grade ≥3: ALT increased ([2]; CRC IO-naïve) | Causally related AE grade ≥3: Abdominal pain ([2]; CRC IO-naïve) | Causally related AE grade ≥3: Anemia ([2]; CRC IO-naïve) | Causally related AE grade ≥3: Arthralgia ([2]; CRC IO-naïve) | Causally related AE grade ≥3: Blood creatinine increased ([2]; CRC IO-naïve) | Causally related AE grade ≥3: CRP increased ([2]; CRC IO-naïve) | Causally related AE grade ≥3: Dermatitis psoriasiform ([2]; CRC IO-naïve) | Causally related AE grade ≥3: Diarrhea ([2]; CRC IO-naïve) | Causally related AE grade ≥3: Dizziness ([2]; CRC IO-naïve) | Causally related AE grade ≥3: Dyspnea ([2]; CRC IO-naïve) | Causally related AE grade ≥3: Headache ([2]; CRC IO-naïve) | Causally related AE grade ≥3: Hyperglycemia ([2]; CRC IO-naïve) | Causally related AE grade ≥3: Hypertension ([2]; CRC IO-naïve) | Causally related AE grade ≥3: Hypophosphatemia ([2]; CRC IO-naïve) | Causally related AE grade ≥3: Insomnia ([2]; CRC IO-naïve) | Causally related AE grade ≥3: Lipase increased ([2]; CRC IO-naïve) | Causally related AE grade ≥3: Lymphocyte count decreased ([2]; CRC IO-naïve) | Causally related AE grade ≥3: Myositis ([2]; CRC IO-naïve) | Causally related AE grade ≥3: Nausea ([2]; CRC IO-naïve) | Causally related AE grade ≥3: Neutrophil count decreased ([2]; CRC IO-naïve) | Causally related AE grade ≥3: Obliterative bronchiolitis ([2]; CRC IO-naïve) | Causally related AE grade ≥3: Rash ([2]; CRC IO-naïve) | Causally related AE grade ≥3: Type I diabetes mellitus ([2]; CRC IO-naïve) | Causally related AE grade ≥3: ALT increased ([2]; NSCLC Post-IO) | Causally related AE grade ≥3: Abdominal pain ([2]; NSCLC Post-IO) | Causally related AE grade ≥3: Anemia ([2]; NSCLC Post-IO) | Causally related AE grade ≥3: Arthralgia ([2]; NSCLC Post-IO) | Causally related AE grade ≥3: Blood creatinine increased ([2]; NSCLC Post-IO) | Causally related AE grade ≥3: CRP increased ([2]; NSCLC Post-IO) | Causally related AE grade ≥3: Dermatitis psoriasiform ([2]; NSCLC Post-IO) | Causally related AE grade ≥3: Diarrhea ([2]; NSCLC Post-IO) | Causally related AE grade ≥3: Dizziness ([2]; NSCLC Post-IO) | Causally related AE grade ≥3: Dyspnea ([2]; NSCLC Post-IO) | Causally related AE grade ≥3: Headache ([2]; NSCLC Post-IO) | Causally related AE grade ≥3: Hyperglycemia ([2]; NSCLC Post-IO) | Causally related AE grade ≥3: Hypertension ([2]; NSCLC Post-IO) | Causally related AE grade ≥3: Hypophosphatemia ([2]; NSCLC Post-IO) | Causally related AE grade ≥3: Insomnia ([2]; NSCLC Post-IO) | Causally related AE grade ≥3: Lipase increased ([2]; NSCLC Post-IO) | Causally related AE grade ≥3: Lymphocyte count decreased ([2]; NSCLC Post-IO) | Causally related AE grade ≥3: Myositis ([2]; NSCLC Post-IO) | Causally related AE grade ≥3: Nausea ([2]; NSCLC Post-IO) | Causally related AE grade ≥3: Neutrophil count decreased ([2]; NSCLC Post-IO) | Causally related AE grade ≥3: Obliterative bronchiolitis ([2]; NSCLC Post-IO) | Causally related AE grade ≥3: Rash ([2]; NSCLC Post-IO) | Causally related AE grade ≥3: Sudden death ([2]; NSCLC Post-IO) | Causally related AE grade ≥3: Type I diabetes mellitus ([2]; NSCLC Post-IO) | Causally related AE grade ≥3: Vomiting ([2]; NSCLC Post-IO) | Causally related AE grade ≥3: ALT increased ([2]; Other IO-naïve) | Causally related AE grade ≥3: Anemia ([2]; Other IO-naïve) | Causally related AE grade ≥3: Arthralgia ([2]; Other IO-naïve) | Causally related AE grade ≥3: Blood creatinine increased ([2]; Other IO-naïve) | Causally related AE grade ≥3: CRP increased ([2]; Other IO-naïve) | Causally related AE grade ≥3: Dermatitis psoriasiform ([2]; Other IO-naïve) | Causally related AE grade ≥3: Dizziness ([2]; Other IO-naïve) | Causally related AE grade ≥3: Dyspnea ([2]; Other IO-naïve) | Causally related AE grade ≥3: Headache ([2]; Other IO-naïve) | Causally related AE grade ≥3: Hyperglycemia ([2]; Other IO-naïve) | Causally related AE grade ≥3: Hypophosphatemia ([2]; Other IO-naïve) | Causally related AE grade ≥3: Insomnia ([2]; Other IO-naïve) | Causally related AE grade ≥3: Lipase increased ([2]; Other IO-naïve) | Causally related AE grade ≥3: Lymphocyte count decreased ([2]; Other IO-naïve) | Causally related AE grade ≥3: Myositis ([2]; Other IO-naïve) | Causally related AE grade ≥3: Nausea ([2]; Other IO-naïve) | Causally related AE grade ≥3: Neutrophil count decreased ([2]; Other IO-naïve) | Causally related AE grade ≥3: Obliterative bronchiolitis ([2]; Other IO-naïve) | Causally related AE grade ≥3: Rash ([2]; Other IO-naïve) | Causally related AE grade ≥3: Sudden death ([2]; Other IO-naïve) | Causally related AE grade ≥3: Type I diabetes mellitus ([2]; Other IO-naïve) | Causally related AE grade ≥3: Vomiting ([2]; Other IO-naïve)
